# Results collected from several papers.
# Lines come from different studies, so protocols differ.
# Cell line: THP-1
SMILES,assay,setting,IC50
N[C@@H](CC(=O)N1CCN(C(c2ccc(F)cc2)c2ccc(F)cc2)CC1)C(=O)N1Cc2ccccc2C1,"cell growth or viability, ATP luminescence",48 h,2740 nM
O=C(O)c1ccc(CN2CCC(CN[C@@H]3C[C@H]3c3ccccc3)CC2)cc1,"cell growth or viability, MTS",6 days,> 50000 nM
CC[C@@H](C)[C@H](N)C(=O)N1Cc2ccccc2C1,"cell growth or viability, ATP luminescence",,1700 nM
O=[N+]([O-])c1c[nH]nc1-c1nc(-c2ccc(Oc3ccc(I)cc3)cc2)no1,"cell growth or viability, LDH",24 h,> 50 µg/mL
Nc1ncc(-c2cnn(C3CCNCC3)c2)cc1-c1nnc(CC2CC2)o1,"cell growth or viability, trypan blue",72 h,163 nM
O=[N+]([O-])c1c[nH]nc1-c1nc(-c2ccc3oc4ccccc4c3c2)no1,"cell growth or viability, LDH",24 h,9.8 µg/mL
C=C1C(=O)O[C@H]2[C@H]1CC/C(C)=C/CC[C@@]1(C)O[C@@H]21,"TNF-α release, inhibitor","17 h, LPS-stimulated",1300 nM
COc1cccc2c1C(=O)c1c(O)c3c(c(O)c1C2=O)C[C@@](O)(C(=O)CO)C[C@@H]3O[C@H]1C[C@H](N)[C@H](O)[C@H](C)O1,"cell growth or viability, MTT",48 h,2.7 µg/mL
O=C(Nc1nnc(-c2cc3ccccc3[nH]2)s1)c1cc2c([nH]c3ccccc32)c(-c2ccc(F)cc2)n1,"cell growth or viability, MTT",72 h,6110 nM
NCCc1c[nH]cn1,"TNF-α release, inhibitor","17 h, LPS-stimulated",1890 nM
COc1cc(-c2nc(C(=O)Nc3nnc(-c4cc5ccccc5n4C)s3)cc3c2[nH]c2ccccc23)cc(OC)c1OC,"cell growth or viability, MTT",72 h,8780 nM
COc1cc2nccc(Oc3ccc(NC(=O)C4(C(=O)Nc5ccc(F)cc5)CC4)cc3)c2cc1OC,"cell growth or viability, trypan blue",72 h,2920 nM
CC(CCc1ccc(O)cc1)NCCc1ccc(O)c(O)c1 (centres unmarked),"TNF-α release, inhibitor","17 h, LPS-stimulated",510 nM
COc1ccc(-c2nc(C(=O)Nc3nnc(-c4cc5ccccc5[nH]4)s3)cc3c2[nH]c2ccccc23)cc1,"cell growth or viability, MTT",72 h,3180 nM
O=C(Nc1nc2ccccc2n1CCN1CCOCC1)c1cccc([N+](=O)[O-])c1,"TNF-α release, inhibitor","17 h, LPS-stimulated",1120 nM
O=C(Nc1nnc(-c2cc3ccccc3[nH]2)s1)c1cc2c([nH]c3ccccc32)c(-c2ccc(Cl)cc2)n1,"cell growth or viability, MTT",72 h,4380 nM
CC(C)(C)NCC(O)c1cc(O)cc(O)c1 (centres unmarked),"TNF-α release, inhibitor","17 h, LPS-stimulated",2180 nM
Cn1c(-c2nnc(NC(=O)c3cc4c([nH]c5ccccc54)c(-c4ccccc4)n3)s2)cc2ccccc21,"cell growth or viability, MTT",72 h,14200 nM
CC(C)(C)c1ccc(S(=O)(=O)/C=C/C#N)cc1,"TNF-α release, inhibitor","17 h, LPS-stimulated",740 nM
CCn1c(-c2nnc(NC(=O)c3cc4c([nH]c5ccccc54)c(-c4ccc(OC)cc4)n3)s2)cc2ccccc21,"cell growth or viability, MTT",72 h,48600 nM
